Results on 20 compounds are retold here after ChEMBL document CHEMBL1140054, “Phosphate prodrugs derived from N-acetylglucosamine have enhanced chondroprotective activity in explant cultures and represent a new lead in antiosteoarthritis drug discovery” (J Med Chem, 2008).

The nature of data set [1]: Cytotoxicity against bovine chondrocytes at 10 mM after 96 hrs by MTT cell viability assay. The class given is cell-based, Bos taurus. The following applies: cattle, 10000 µM. In outline:
(§1)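 Chondrocytes isolated from mature bovine (>18 months) metacarpophalangeal cartilage by 1 h 0.1% pronase then overnight 0.04% collagenase digestion at 37 °C. Cultured 96 h in serum-free DMEM with gentamicin and 1% HEPES, with or without compound (10-0.1 mM). MTT at final 1 mg/mL for 3 h; formazan dissolved in DMSO and OD read. Viability given as % of untreated cells; n experiments from different cows, in triplicate.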

Data set [2] in a line: Chondroprotective activity in bovine articular cartilage explant cultures assessed as reduction in IL1-induced glycosaminoglycan release at 10 mM after 96 hrs relative to control. The format is functional, Bos taurus. On the set-up: scale not given: the % may be the effect or the level left. In outline:
(§2)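 Full-depth articular cartilage explants (50-100 mg) from mature bovine metacarpophalangeal joints; equilibrated 48 h in DMEM with 10% FCS, gentamicin, 1% HEPES, then washed in serum-free medium. Cultured in triplicate in serum-free DMEM with or without compound (10-0.1 mM); 10 ng/mL recombinant human IL-1 added to half the wells. After 96 h, media sulfated GAG measured by DMMB dye binding (A525) against shark chondroitin sulfate C standard.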

Data set [3] is described as follows: Chondroprotective activity in bovine articular cartilage explant cultures assessed as reduction in IL1-induced glycosaminoglycan release at 10 mM after 96 hrs. The format is functional, Bos taurus. The gist of the method: as §2
A short description of data set [4]: Chondroprotective activity in bovine articular cartilage explant cultures assessed as reduction in IL1-induced glycosaminoglycan release at 1 mM after 96 hrs. The format is functional, Bos taurus. In outline: as §2
A short description of data set [5]: Chondroprotective activity in bovine articular cartilage explant cultures assessed as reduction in IL1-induced glycosaminoglycan release at 1 mM after 96 hrs relative to control. The format is functional, Bos taurus. Details: scale not given: the % may be the effect or the level left. The gist of the method: as §2
The nature of data set [6]: Cytotoxicity against bovine chondrocytes at 1 mM after 96 hrs by MTT cell viability assay. The class given is cell-based, Bos taurus. As to conditions: cattle, 1000 µM. The gist of the method:
as §1
A general note: Tetrazolium assays rely on reduction of a dye to a coloured formazan, in cell work by metabolically active cells.

The nature of data set [7]: Chondroprotective activity in bovine articular cartilage explant cultures assessed as reduction in IL1-induced glycosaminoglycan release at 0.1 mM after 96 hrs. The format is functional, Bos taurus. In outline: as §2
The nature of data set [8]: Chondroprotective activity in bovine articular cartilage explant cultures assessed as reduction in IL1-induced glycosaminoglycan release at 0.1 mM after 96 hrs relative to control. The class given is functional, Bos taurus. Details: scale not given: the % may be the effect or the level left. The gist of the method:
as §2

Data set [9] in a line: Cytotoxicity against bovine chondrocytes at 0.1 mM after 96 hrs by MTT cell viability assay. The class given is cell-based, Bos taurus. The following applies: cattle, 100 µM. In outline: as §1

`COc1ccc(OP(=O)(N[C@@H](Cc2ccccc2)C(=O)OCc2ccccc2)OC[C@H]2OC(O)[C@H](NC(C)=O)[C@@H](O)[C@@H]2O)cc1` (some centres not stated): the Activity stood at 49% in data set [1] and 2.3% in data set [2]. Further, the “fold change (FC)” value in data set [3] was determined as 2.1.
With `COc1ccc(OP(=O)(N[C@@H](CCSC)C(=O)OCc2ccccc2)OC[C@H]2OC(O)[C@H](NC(C)=O)[C@@H](O)[C@@H]2O)cc1` (some centres not stated), the “fold change (FC)” value in data set [4] is 1.6; in data set [7] it was 3.8. The Activity in [5] was 62.2%; in data set [6] it was 49%; in data set [8] it was 18%; in [9], 103%.
With `COc1ccc(OP(=O)(N[C@H](C)C(=O)OCc2ccccc2)OC[C@H]2OC(O)[C@H](NC(C)=O)[C@@H](O)[C@@H]2O)cc1` (some centres not stated), the “fold change (FC)” value in data set [4] is 2.8; in [7], 3.4. The Activity in [5] is reported as 31%; in data set [6], 66%; in [8] it was 24.3%; in [9] it was 96%.
In the case of `COc1ccc(OP(=O)(OC[C@H]2OC(O)[C@H](NC(C)=O)[C@@H](O)[C@@H]2O)N2CCC[C@H]2C(=O)OCc2ccccc2)cc1` (some centres not stated), the “fold change (FC)” value in data set [4] is 4.1; in data set [3] it was 0.8; in [7] it was 4. The Activity in data set [1] is 63%; in data set [2], 65.6%; in data set [5], 2.2%; in data set [6], 85%; in data set [8], -21.9%; in data set [9], 78%.
Turning to `CCOC(=O)[C@@H](NP(=O)(OC[C@H]1OC(O)[C@H](NC(C)=O)[C@@H](O)[C@@H]1O)Oc1ccc(OC)cc1)C(C)C` (some centres not stated), the “fold change (FC)” value in [7] turned out to be 4.4. Also, the Activity is recorded as -21.1% in [8] and 94% in data set [9].
Turning to `CCOC(=O)[C@H](C)NP(=O)(OC[C@H]1OC(O)[C@H](NC(C)=O)[C@@H](O)[C@@H]1O)Oc1ccc(OC)cc1` (some centres not stated), the values for the Activity in [6], in [8] and in data set [9] were 76%, -1.9% and 89%, respectively. Also, the “fold change (FC)” value in data set [7] turned out to be 4.4.
The matching figures for `CCOC(=O)CNP(=O)(OC[C@H]1OC(O)[C@H](NC(C)=O)[C@@H](O)[C@@H]1O)Oc1ccc(OC)cc1` (some centres not stated): 37%, -19.3%, 78% and 3.6.
On to `CCOC(=O)CN(C)P(=O)(OC[C@H]1OC(O)[C@H](NC(C)=O)[C@@H](O)[C@@H]1O)Oc1ccc(OC)cc1` (some centres not stated), for which the Activity is listed as 100% in data set [6], -16.3% in [8] and 100% in [9]. For the same compound, the “fold change (FC)” value in data set [7] was 5.4.
Regarding `COc1ccc(OP(=O)(N[C@@H](C)C(=O)OCc2ccccc2)OC[C@H]2OC(O)[C@H](NC(C)=O)[C@@H](O)[C@@H]2O)cc1` (some centres not stated), the results for the “fold change (FC)” value in [4], in [3] and in data set [7] were 4.2, 2 and 4.6, respectively. The Activity was 85% in [1]; 24.2% in [2]; 5.6% in data set [5]; 81% in data set [6]; -2.2% in data set [8]; 104% in data set [9].
Regarding `COc1ccc(OP(=O)(N[C@H](C(=O)OCc2ccccc2)C(C)C)OC[C@H]2OC(O)[C@H](NC(C)=O)[C@@H](O)[C@@H]2O)cc1` (some centres not stated), the “fold change (FC)” value in data set [4] was found to be 0.9; in [3] it was 0.5; in data set [7], 4. In addition, the Activity in data set [1] came out at 40%; in data set [2], 85.3%; in [5], 77.6%; in data set [6] it was 100%; in [8], 2.5%; in [9], 104%.
Regarding `COc1ccc(OP(=O)(N[C@H](C(=O)OC2CCCCC2)C(C)C)OC[C@H]2OC(O)[C@H](NC(C)=O)[C@@H](O)[C@@H]2O)cc1` (some centres not stated), the Activity in data set [6] is listed as 30%; in [8], -6.3%; in data set [9] it was 92%. The “fold change (FC)” value in [7] is 4.8.
The matching figures for `COC(=O)[C@H](C)NP(=O)(OC[C@H]1OC(O)[C@H](NC(C)=O)[C@@H](O)[C@@H]1O)Oc1ccc(OC)cc1` (some centres not stated): 37%, 15.8%, 97% and 3.9.
As for `COc1ccc(OP(=O)(N[C@H](C(=O)OC(C)C)C(C)C)OC[C@H]2OC(O)[C@H](NC(C)=O)[C@@H](O)[C@@H]2O)cc1` (some centres not stated), the “fold change (FC)” value came to 3.6 in data set [4] and 3.2 in [7]. Moreover, the Activity in [5] was 12.1%; in data set [6], 56%; in data set [8] it was 14%; in data set [9] it was 93%.
As to `CCCCOC(=O)[C@@H]1CCCN1P(=O)(OC[C@H]1OC(O)[C@H](NC(C)=O)[C@@H](O)[C@@H]1O)Oc1ccc(OC)cc1` (some centres not stated), the “fold change (FC)” value in [7] came out at 4.1. Moreover, the Activity in data set [8] was -17.5%; in data set [9], 98%.
For `COc1ccc(OP(=O)(NCC(=O)OCc2ccccc2)OC[C@H]2OC(O)[C@H](NC(C)=O)[C@@H](O)[C@@H]2O)cc1` (some centres not stated), the “fold change (FC)” value in data set [4] stood at 1.2; in [7], 4.2. The Activity was 73.6% in [5], 100% in data set [6], -12.2% in data set [8] and 99% in data set [9].
With `CC[C@H](C)[C@H](NP(=O)(OC[C@H]1OC(O)[C@H](NC(C)=O)[C@@H](O)[C@@H]1O)Oc1ccc(OC)cc1)C(=O)OCc1ccccc1` (some centres not stated), the “fold change (FC)” value amounted to 1.2 in [4], 0.5 in data set [3] and 3.9 in data set [7]. Further, the Activity is 56% in data set [1]; 74.6% in data set [2]; 70.8% in [5]; 118% in data set [6]; 5.2% in data set [8]; 110% in data set [9].
Turning to `COc1ccc(OP(=O)(N[C@@H](CC(C)C)C(=O)OCc2ccccc2)OC[C@H]2OC(O)[C@H](NC(C)=O)[C@@H](O)[C@@H]2O)cc1` (some centres not stated), the “fold change (FC)” value in [4] stood at 2.6; in [3] it was 0.9; in [7] it was 4.1. The Activity in data set [1] was 39%; in data set [2], 64%; in data set [5], 44.7%; in data set [6], 20%; in data set [8] it was 12.2%; in data set [9], 87%.
As to `COc1ccc(OP(=O)(NC(C)(C)C(=O)OCc2ccccc2)OC[C@H]2OC(O)[C@H](NC(C)=O)[C@@H](O)[C@@H]2O)cc1` (some centres not stated), the entries for the “fold change (FC)” value in data set [4] and in [7] were 4.2 and 3.4, respectively. The Activity in [5] is given as -0.3%; in data set [6], 95%; in data set [8], -2.2%; in data set [9] it was 99%.
For `N[C@H]1C(O)O[C@H](CO)[C@@H](O)[C@@H]1O` (some centres not stated) [GLUCOSAMINE], the results for the “fold change (FC)” value in data set [4], in [3] and in data set [7] were 4.7, 2 and 5.1, respectively. Besides, the Activity in data set [1] was determined as 56%; in data set [2] it was 19%; in [5], 3.4%; in data set [6], 88%; in [8], 0.8%; in data set [9] it was 106%.
`CC(=O)N[C@@H]1[C@@H](O)[C@H](O)[C@@H](CO)O[C@H]1O` [N-ACETYLGLUCOSAMINE]: the “fold change (FC)” value worked out at 4.5 in [4], 2.9 in data set [3] and 4.3 in data set [7]. The Activity in data set [1] was 61%; in data set [2], 9.3%; in data set [5], -1%; in data set [6], 70%; in data set [8] it was 5.4%; in [9], 107%.
